The values that follow come from article PMC3983348 (Journal of Medicinal Chemistry, 2014).

The test system of series [1] is prostate, DU-145. Put plainly: NCI-60 five-dose assay, DU-145. Particulars: Homo sapiens, DU-145, read-out: cytotoxicity GI50, prostate, DU-145. The series is classed as cell-based. The method in brief:
(§1)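 Run in the National Cancer Institute's NCI-60 human cancer cell panel. Test compounds were first screened in a one-dose assay at 10–5 M, reading growth percent relative to vehicle-treated control.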

In series [2] the test system is renal, SN12C. Put plainly: NCI-60 five-dose assay, SN12C. The series is classed as cell-based. Particulars: Homo sapiens, read-out: cytotoxicity GI50, renal, SN12C. A digest of the protocol:
as §1

Series [3] deals with breast, MCF7. Put plainly: NCI-60 five-dose assay, MCF7. Particulars: Homo sapiens, MCF7, read-out: cytotoxicity GI50, breast, MCF7. The series is classed as cell-based. The method in brief: as §1
Series [4] relates to ovarian, OVCAR-3. Put plainly: NCI-60 five-dose assay, OVCAR-3. The series is classed as cell-based. Particulars: Homo sapiens, OVCAR-3, read-out: cytotoxicity GI50, ovarian, OVCAR-3. The method in brief: as §1
Series [5] relates to melanoma, UACC-62. Put plainly: NCI-60 five-dose assay, UACC-62. Particulars: Homo sapiens, UACC-62, read-out: cytotoxicity GI50, melanoma, UACC-62. The series is classed as cell-based. A digest of the protocol: as §1
The subject of series [6] is colon, HCT-116. Put plainly: NCI-60 five-dose assay, HCT-116. The series is classed as cell-based. Particulars: Homo sapiens, HCT-116, read-out: cytotoxicity GI50, colon, HCT-116. The method in brief:
as §1

In series [7] the test system is lung, HOP-62. Put plainly: NCI-60 five-dose assay, HOP-62. The series is classed as cell-based. Particulars: Homo sapiens, HOP-62, read-out: cytotoxicity GI50, lung, HOP-62. A digest of the protocol:
as §1

For series [8], the system named is panel of 60 different human cancer cell lines. Particulars: mean graph midpoint, five-dose assay; cited from earlier work.
The subject of series [9] is melanoma, UACC-62. Particulars: read-out: cytotoxicity GI50, melanoma, UACC-62; five-dose assay; cited from earlier work.
The test system of series [10] is prostate, DU-145. Particulars: read-out: cytotoxicity GI50, prostate, DU-145; five-dose assay; cited from earlier work.
Series [11] deals with ovarian, OVCAR-3. Particulars: read-out: cytotoxicity GI50, ovarian, OVCAR-3; five-dose assay; cited from earlier work.
Series [12] concerns CNS, SF-539. Particulars: read-out: cytotoxicity GI50, CNS, SF-539; five-dose assay; cited from earlier work.
For series [13], the target named is T1, recombinant Top1 (Homo sapiens, UniProt P11387).
T1 sequence (P11387 1-765): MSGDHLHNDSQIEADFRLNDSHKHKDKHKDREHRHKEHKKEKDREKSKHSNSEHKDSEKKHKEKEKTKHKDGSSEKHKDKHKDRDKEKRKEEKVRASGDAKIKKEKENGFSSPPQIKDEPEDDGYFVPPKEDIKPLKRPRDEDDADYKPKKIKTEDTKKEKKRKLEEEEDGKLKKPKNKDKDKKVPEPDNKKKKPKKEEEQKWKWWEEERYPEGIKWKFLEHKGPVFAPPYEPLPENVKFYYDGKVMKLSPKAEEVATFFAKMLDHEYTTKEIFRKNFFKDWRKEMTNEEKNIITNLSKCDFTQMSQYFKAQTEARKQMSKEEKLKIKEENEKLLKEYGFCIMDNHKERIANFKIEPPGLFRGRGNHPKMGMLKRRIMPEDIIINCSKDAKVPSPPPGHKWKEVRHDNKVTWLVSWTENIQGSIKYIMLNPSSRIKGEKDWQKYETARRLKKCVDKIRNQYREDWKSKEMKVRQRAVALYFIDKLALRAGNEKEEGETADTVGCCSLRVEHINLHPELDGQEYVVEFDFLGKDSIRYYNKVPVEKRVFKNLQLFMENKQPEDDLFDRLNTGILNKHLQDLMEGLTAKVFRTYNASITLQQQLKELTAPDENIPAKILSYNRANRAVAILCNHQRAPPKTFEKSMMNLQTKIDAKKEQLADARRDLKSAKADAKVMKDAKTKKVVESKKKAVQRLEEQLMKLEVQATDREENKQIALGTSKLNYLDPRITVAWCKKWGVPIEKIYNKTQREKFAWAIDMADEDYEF
Also on record: key to the marks not given beside the values. Particulars: score based on the activity of 1 μM camptothecin; cited from earlier work.

For series [14], the system named is colon, HCT-116. Particulars: read-out: cytotoxicity GI50, colon, HCT-116; five-dose assay; cited from earlier work.
For series [15], the system named is lung, HOP-62. Particulars: read-out: cytotoxicity GI50, lung, HOP-62; five-dose assay; cited from earlier work.
For series [16], the system named is breast, MCF7. Particulars: read-out: cytotoxicity GI50, breast, MCF7; five-dose assay; cited from earlier work.
The test system of series [17] is renal, SN12C. Particulars: read-out: cytotoxicity GI50, renal, SN12C; five-dose assay; cited from earlier work.
The test system of series [18] is panel of 60 different human cancer cell lines. Put plainly: NCI-60 five-dose assay, mean graph midpoint. The series is classed as cell-based. Particulars: mean graph midpoint of growth inhibition, five-dose assay 10^–8 to 10^–4 M.
Series [19] has as its target T1, recombinant Top1. Put plainly: Top1-mediated DNA cleavage assay. The series is classed as biochemical. Particulars: compound-induced DNA cleavage, score based on the activity of 1 μM camptothecin.
Series [20] relates to ∼60 cancer cell lines. Put plainly: NCI-60 one-dose assay. Particulars: Homo sapiens, read-out: mean growth, %, 10 μM compound, one-dose assay, relative to vehicle-treated control. The series is classed as cell-based. The method in brief: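 Single-dose screen at 10–5 M across the ~60 human cancer cell lines of the NCI-60 panel. Growth percent of treated cells was expressed relative to vehicle-treated controls and averaged over the panel.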

Like-named read-outs stand apart in the source and are kept apart here.

`CC[C@@]1(O)C(=O)OCc2c1cc1n(c2=O)Cc2cc3ccccc3nc2-1` [Compound 1, camptothecin, reference compound]: the GI50 in series [1] came to 10 nM; in series [2], 20 nM; in series [3], 10 nM; in series [4], 220 nM; in [5], 10 nM; in series [6], 30 nM. In [7], the GI50 is 10 nM.

On to `COc1cc2c3c(n(CCCN4CCOCC4)c(=O)c2cc1OC)-c1cc2c(cc1C3=O)OCO2` [Compound 4, 2,3-Dimethoxy-6-(3-morpholinopropyl)-5,6-dihydro-8,9-methylenedioxy-5,12-dioxoindeno[1,2-c]isoquinoline], for which, in series [8], the MGM was 4.64 ± 1.25 µM. Besides, the GI50 in series [9] was 30 nM; in [10], 155 nM; in series [11], 74100 nM; in [12], 40 nM; in series [14], 1150 nM; in [15], 1780 nM. Besides, the GI50 in [16] was 370 nM; in series [17], 813 nM. Also, the Top1 cleavage result in series [13] is on record as “++++”.

Turning to `COc1cc2c3c(n(CCCn4ccnc4)c(=O)c2cc1OC)-c1cc2c(cc1C3=O)OCO2` [Compound 5, 6-(3-(1H-Imidazol-1-yl)propyl)-2,3-dimethoxy-5,6-dihydro-8,9-methylendioxy-5,12-dioxoindeno[1,2-c]isoquinoline], in series [8], the MGM is 0.079 ± 0.023 µM. Besides, the GI50 in [9] is below 10 nM; in series [10], below 10 nM; in series [11], 85 nM; in series [12], 37 nM; in [14], below 10 nM; in series [15], below 10 nM. Also, the GI50 in series [17] is below 10 nM. For the same compound, the Top1 cleavage entry in series [13] is on record as “++++”.

For the compound `O=C1c2ccccc2-c2c1c1ccc([N+](=O)[O-])cc1c(=O)n2C[C@H](O)[C@@H](O)[C@@H](O)[C@H](O)CO` [Compound 69, (2′S,3′R,4′S,5′R)-5,6-Dihydro-6-(2′,3′,4′,5′,6′-pentahydroxyhexyl)-3-nitro-5,11-dioxo-11H-indeno[1,2-c]isoquinoline], the MGM in series [18] was determined as 7.94 µM. The GI50 in series [6] was 3390 nM. Besides, the Top1 cleavage result in series [19] is recorded as “++++”. For the same compound, the activity at 10 µM in [20] fell in the range of 51.5 to 73.2%.

What is called GI50 is the concentration at which growth is held to half of that of the control.
